Assay results as given in PubChem BioAssay AID588682 (Southern Research Specialized Biocontainment Screening …, 2011).
Calls of active or inactive are those of the source.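 Rule for the calls: active = inhibition of 30% or more at any tested concentration; inactive = the rest.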

What follows are molecules tested on M17 leucyl aminopeptidase (Plasmodium falciparum 3D7) (assay: PfM17LAP leucine aminopeptidase inhibitors, dose response, counter-screen for PfM1AAP inhibitor project, biochemical, QFRET (AID 588682)). Settings: recombinant PfM17LAP, H-Leu-NHMec fluorogenic cleavage; series mostly up to 100 µM; inhibition: at the top concentration.
Procedure, shortened: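 Material: recombinant Plasmodium falciparum M17 leucine aminopeptidase (rPFM17LAP). Amount: 5 µg/mL rPFM17LAP enzyme. Medium: Tris pH 7.5 plus 2 mM CoCl2. Doses: compound dose series from 100 to 0.2 µM. Incubation: 90 min, room temperature. Signal: fluorescence 370/460 nm. Evaluation: % enzyme inhibition. Control set: background wells lacking enzyme. Repeats: triplicate.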
With `CC[C@H](C)[C@H](NC(=O)c1ccc(C(C)(C)C)cc1)C(=O)NCc1ccc(C(F)(F)F)cc1` the “inhibition” value was 2.66% (inactive).
With `CC[C@H](C)[C@H](NC(=O)c1ccc([N+](=O)[O-])cc1)C(=O)NCc1ccccc1` the “inhibition” value was 0.01% (inactive).
In the case of `CN(C)c1ccc(CNC(=O)C2CCN(S(=O)(=O)c3ccc(Br)s3)CC2)cc1`, the “inhibition” value is reported as -16.8% (inactive).
`O=C(NCc1ccc2c(c1)OCO2)C1CCN(S(=O)(=O)c2ccc(-c3ccc(F)cc3)s2)CC1` was tested, and the “inhibition” value was 5.56% (inactive).
For `COc1cccc(-c2ccc(S(=O)(=O)N3CCC(C(=O)NCc4ccc5c(c4)OCO5)CC3)s2)c1`, the “inhibition” value was 9.87% (inactive).
`CC[C@H](C)[C@H](NS(=O)(=O)c1ccc(Br)s1)C(=O)NCc1ccc(C(F)(F)F)cc1` was tested, and the “inhibition” value was 12.8% (inactive).
In the case of `CC[C@H](C)[C@H](NC(=O)c1ccc([N+](=O)[O-])cc1)C(=O)NCc1ccc(C(F)(F)F)cc1`, the “inhibition” value is reported as 1.14% (inactive).
With `CC(C)(C)c1ccc(-c2ccc(S(=O)(=O)N3CCC(C(=O)NCc4ccc5c(c4)OCO5)CC3)s2)cc1` the “inhibition” value was 3.33% (inactive).
For `CC[C@H](C)[C@H](NC(=O)c1ccc([N+](=O)[O-])cc1)C(=O)NCc1ccc(F)cc1`, the “inhibition” value was 5.3% (inactive).
In the case of `CC[C@H](C)[C@H](NS(=O)(=O)c1ccc(Br)s1)C(=O)O`, the “inhibition” value is reported as 13.1% (inactive).
With `COc1ccc(-c2ccc(S(=O)(=O)N3CCC(C(=O)NCc4ccc5c(c4)OCO5)CC3)s2)cc1` the “inhibition” value was -148% (inactive).
With `CC[C@H](C)[C@H](NS(=O)(=O)c1cccs1)C(=O)NCc1ccc(F)cc1` the “inhibition” value was 16% (inactive).
With `O=C(NCc1ccc2c(c1)OCO2)C1CCN(S(=O)(=O)c2ccc(-c3cncc4ccccc34)s2)CC1` the “inhibition” value was 10.1% (inactive).
With `CC(=O)Nc1cccc(-c2ccc(S(=O)(=O)N3CCC(C(=O)NCc4ccc5c(c4)OCO5)CC3)s2)c1` the “inhibition” value was -15.5% (inactive).
In the case of `O=C(NCc1ccc2c(c1)OCO2)C1CCN(S(=O)(=O)c2ccc(-c3cccc(F)c3)s2)CC1`, the “inhibition” value is reported as -2.68% (inactive).
With `CC[C@H](C)[C@H](NS(=O)(=O)c1ccc(Br)s1)C(=O)NCc1ccc(F)cc1` the “inhibition” value was 28.7% (inactive).
With `O=C(NCc1ccc2c(c1)OCO2)C1CCN(S(=O)(=O)c2ccc(-c3ccccc3)s2)CC1` the “inhibition” value was -13.1% (inactive).
